Assay results as given in ChEMBL document CHEMBL4346686, “Discovery and biological evaluation of novel androgen receptor antagonist for castration-resistant prostate cancer” (Eur J Med Chem, 2019).

Columns and labels:
[1] = molecular target: T1, Androgen receptor (Homo sapiens) (UniProt P10275); test: Antagonist activity at androgen receptor in human VCaP cells assessed as inhibition of R1881-induced PSA mRNA expression after 24 hrs by qRT-PCR analysis; assay type: cell-based
T1 sequence (whole entry): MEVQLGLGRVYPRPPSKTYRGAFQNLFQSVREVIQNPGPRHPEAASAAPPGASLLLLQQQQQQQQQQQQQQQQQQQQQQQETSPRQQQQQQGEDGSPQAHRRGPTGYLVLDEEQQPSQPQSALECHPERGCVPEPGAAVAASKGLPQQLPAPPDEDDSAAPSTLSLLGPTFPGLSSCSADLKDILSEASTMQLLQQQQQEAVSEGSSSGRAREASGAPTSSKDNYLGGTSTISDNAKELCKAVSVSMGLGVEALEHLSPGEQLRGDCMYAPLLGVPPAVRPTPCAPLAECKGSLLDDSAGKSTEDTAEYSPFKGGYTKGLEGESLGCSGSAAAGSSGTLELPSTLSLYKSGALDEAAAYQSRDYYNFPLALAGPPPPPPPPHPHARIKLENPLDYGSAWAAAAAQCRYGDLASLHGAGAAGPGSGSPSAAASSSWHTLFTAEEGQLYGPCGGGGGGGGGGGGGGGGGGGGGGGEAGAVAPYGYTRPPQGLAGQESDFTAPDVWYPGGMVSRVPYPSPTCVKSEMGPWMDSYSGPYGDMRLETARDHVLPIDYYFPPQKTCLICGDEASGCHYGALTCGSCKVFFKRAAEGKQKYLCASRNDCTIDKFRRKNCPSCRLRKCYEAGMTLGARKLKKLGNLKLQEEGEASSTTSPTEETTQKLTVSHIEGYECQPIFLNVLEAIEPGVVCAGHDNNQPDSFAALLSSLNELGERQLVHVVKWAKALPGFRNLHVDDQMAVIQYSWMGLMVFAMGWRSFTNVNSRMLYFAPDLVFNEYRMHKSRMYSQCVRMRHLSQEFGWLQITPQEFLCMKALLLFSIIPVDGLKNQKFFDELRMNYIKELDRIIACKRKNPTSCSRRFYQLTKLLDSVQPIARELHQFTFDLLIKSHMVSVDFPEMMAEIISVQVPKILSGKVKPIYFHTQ
How it was run: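 VCaP cells held 48 h in DMEM with 5% charcoal-stripped FBS, then 24 h with compound plus 0.2 nM R1881. TRIzol RNA extraction, cDNA synthesis, qRT-PCR for the target mRNA normalized to GAPDH; mean ± SD, n = 3.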

[2] = Toxicity in BALB/c nude mouse xenografted with human VCaP cells assessed as weight loss at 30 mg/kg, po qd administered for 40 days relative to control; assay type: organism-based; conditions: in vivo, 960 h
L02 = test: Antiproliferative activity against human L02 cells assessed as reduction in cell viability incubated for 6 days by CCK8 assay; assay type: cell-based; conditions: L02, 144 h
How it was run: (§1)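 Cells seeded (2×10^4 per well for VCaP, 1–3×10^3 for the others) and compound added after 24 h as a 9-point, 3-fold serial dilution. Exposure 6 days, then CCK-8 for 1–4 h and absorbance at 450 nm. IC50 from curve fit, mean of at least two independent experiments run in duplicate.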

[3] = Tmax in Sprague-Dawley rat at 30 mg/kg, po measured upto 24 hrs by LC-MS/MS analysis; assay type: ADME, organism-based; conditions: in vivo
How it was run: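 Male SD rats (N = 3), single oral 30 mg/kg in PEG200/DMA (9:1, v/v). Blood from retrobulbar vein at 0–24 h; heparinized plasma, protein precipitation with methanol, LC-MS/MS quantitation; parameters by non-compartmental analysis.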

[4] = molecular target: T1, Androgen receptor (Homo sapiens); test: Potency index, ratio of IC50 for enzalutamide to IC50 for compound for competitive displacement of [3H]R1881 from human AR expressed in LNCaP cells incubated for 24 hrs by scintillation counting method based radioligand competitive binding assay; assay type: cell-based
CWR22R = test: Antiproliferative activity against human 22Rv1 cells assessed as reduction in cell viability incubated for 6 days by CCK8 assay; assay type: functional, cell-based; conditions: 22Rv1, 144 h; how it was run: as §1
[5] = molecular target: T2, Steroid 17-alpha-hydroxylase/17,20 lyase (Homo sapiens, UniProt P05093); test: Inhibition of C-myc/DDK tagged human CYP17A1 expressed in HEK293T cells assessed as reduction in formation of 17-OHP at 10 uM incubated for 30 mins by LC-MS/MS analysis; assay type: cell-based; conditions: 0.5 h, 10 µM
T2 sequence (P05093 whole entry): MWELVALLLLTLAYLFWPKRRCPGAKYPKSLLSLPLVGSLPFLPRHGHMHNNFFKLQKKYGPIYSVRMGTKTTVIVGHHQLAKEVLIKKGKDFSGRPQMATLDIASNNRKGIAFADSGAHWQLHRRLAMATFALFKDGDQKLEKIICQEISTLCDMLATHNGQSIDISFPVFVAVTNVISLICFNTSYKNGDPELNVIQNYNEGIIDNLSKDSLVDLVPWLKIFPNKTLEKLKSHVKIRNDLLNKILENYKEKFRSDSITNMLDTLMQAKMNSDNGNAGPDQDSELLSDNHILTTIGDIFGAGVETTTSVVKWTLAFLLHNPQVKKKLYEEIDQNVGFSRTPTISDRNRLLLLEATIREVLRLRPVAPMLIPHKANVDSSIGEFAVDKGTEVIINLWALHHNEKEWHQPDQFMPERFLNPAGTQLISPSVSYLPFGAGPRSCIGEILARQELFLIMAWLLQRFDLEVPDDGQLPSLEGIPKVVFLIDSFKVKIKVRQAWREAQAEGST
How it was run: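 CYP17A1 activity measured as 17α-hydroxyprogesterone formation in 50 mM Tris pH 7.4, 5 mM MgCl2. Incubation 30 min at 37 °C, quenched with 20% trichloroacetic acid; product quantified by LC-MS/MS. Mean ± SD, n = 2.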

PC-3 = test: Antiproliferative activity against human PC3 cells assessed as reduction in cell viability incubated for 6 days by CCK8 assay; assay type: functional, cell-based; conditions: PC-3, 144 h; how it was run: as §1
VCaP = test: Antiproliferative activity against human VCaP cells assessed as reduction in cell viability incubated for 6 days by CCK8 assay; assay type: functional, cell-based; conditions: 144 h; how it was run: as §1

Activity [1]: Dose-dependent effect
Tmax [3]: 30 min
Ratio IC50 [4]: 8
inhibition (INH) [5]: Not Active
IC50 (PC-3): 23.3 µM
IC50 (VCaP): 0.7 µM
SMILES: Cc1ccc(-c2c(C)noc2C)cc1Nc1ccc(C#N)c(Cl)c1
Activity [2]: Non-Toxic
IC50 (L02): 11.3 µM
IC50 (CWR22R): 3.5 µM
